Bioassay records (PubChem)
TNAP inh hiacc: TNAP (human) inhibition, high acceptor | AID 1135 | 200,000 compounds, 0.03% hits | inhibition, % at 20 µM | purified TNAP, CDP-star luminescence, 1 M DEA | P05186;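 active = over 50% inhibition of tissue-nonspecific alkaline phosphatase at 20 µM in the single-dose screen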;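 also: plate controls were DMSO wells for no effect and EDTA-quenched wells as full inhibition for full effect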
Target sequence (P05186 whole entry, looked up): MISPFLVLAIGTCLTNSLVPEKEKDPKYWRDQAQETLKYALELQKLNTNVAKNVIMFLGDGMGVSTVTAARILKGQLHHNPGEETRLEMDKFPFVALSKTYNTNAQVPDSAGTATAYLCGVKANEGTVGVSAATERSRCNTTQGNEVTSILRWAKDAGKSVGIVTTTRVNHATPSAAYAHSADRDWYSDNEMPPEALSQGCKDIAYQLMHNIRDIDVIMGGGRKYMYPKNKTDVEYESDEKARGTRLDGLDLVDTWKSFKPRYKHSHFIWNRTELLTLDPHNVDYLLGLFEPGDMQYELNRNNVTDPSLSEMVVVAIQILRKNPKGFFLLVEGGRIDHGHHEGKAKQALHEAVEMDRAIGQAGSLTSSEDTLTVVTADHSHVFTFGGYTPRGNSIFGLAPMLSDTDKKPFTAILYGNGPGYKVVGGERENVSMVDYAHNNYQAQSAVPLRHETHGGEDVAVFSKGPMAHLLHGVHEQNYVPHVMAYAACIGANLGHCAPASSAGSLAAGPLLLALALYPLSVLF
TNAP act hi DEA: TNAP (human) activation, high acceptor | purified TNAP, CDP-star luminescence, 1 M DEA, 30 min; active compounds read high; 0 = EDTA background, 1 = DMSO-only activity | activation factor at 20 µM | 200,000 tested, under 10 active | AID 1136;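 active = activation factor at least 2 at 20 µM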
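Control set: EDTA negative control, DMSO positive control / Assay system: human TNAP / Quantity: TNAP 1/800 final / Evaluation: TNAP activation factor scaled between EDTA and DMSO control wells / Measured by: luminescent substrate turnover signal / Compound dosing: one dose, 20 µM / Times: 30 min enzyme reaction at room temperature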
TNAP inh no acc: TNAP (human) inhibition, acceptor-free conditions. P05186. purified TNAP, CDP-star luminescence, 30 min. inhibition, % at 20 µM. 200,000 compounds, 0.26% hits;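 active = tissue-nonspecific alkaline phosphatase inhibition above about 50% at 20 µM in the single-dose screen, limit read from the data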;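 also: 0% = DMSO negative control and 100% = EDTA positive control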
PTEN del growth: PTEN-deleted cell growth suppression | HCT116 PTEN-null viability, CellTiter-Glo, 60 h; active compounds read low | viability, % at 10 µM | 140,000 compounds, 1.2% hits | AID 827;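 active = viability at or below a set limit, 4 SD under the median of all tested compounds, cut at about 3.7% in these data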;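 also: PTEN knockout HCT116 line with beta catenin targeted HCT116 as companion control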
bCat KO growth: beta-catenin-lacking colon tumor cell growth suppression; AID 818; viability, % at 10 µM; 140,000 compounds, 1.5% hits; HCT116 beta-catenin knockout viability, CellTiter-Glo, 60 h; active compounds read low;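 active = viability at or under a set limit, the compound median less 4 SD, cut at about 6% in these data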;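 also: 0% = Hyamine 1622 control at 20 µM and 100% = untreated cell control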
L major viab: inhibitors of Leishmania major promastigote growth. AID 1063. inhibition, % at 10 µM. 200,000 compounds, 9% hits. Leishmania major promastigotes, resazurin fluorescence viability; in the data active = inhibition above about 50%;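 also: promastigotes grown with compound for 44 hours at 28 °C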
* = called active by the depositor; x = not tested or not shown. A selection: hits, their analogues and other compounds. The true share with any hit is near 9.6%.

SMILES	TNAP inh hiacc	TNAP act hi DEA	TNAP inh no acc	PTEN del growth	bCat KO growth	L major viab
NC(N)=N/N=C/c1cccc([N+](=O)[O-])c1O	16	0.8	1	x	x	-4
CCOc1ccc(N(CC(=O)Nc2cccc(N(C)S(C)(=O)=O)c2)S(=O)(=O)c2ccccc2)cc1	-4	1	-24	67	74	55*
CCCC(=O)Nc1ccccc1Sc1ncnc2scc(-c3ccccc3)c12	-4	1	-7	84	96	55*
COc1ccccc1/C=C/C(=O)N1CCC(c2ccccc2)C1 (centres undefined)	-4	1	-14	67	71	-8
Cn1nnnc1Sc1ncnc2scc(-c3ccc(F)cc3)c12	4	1	-3	3.7*	5.5*	91*
Cc1cc(C)c(NC(=O)COc2nc3ccccc3nc2C)c(C)c1	4	1	0	98	91	3
OCCSc1nc2ccccc2n1CCOc1ccccc1	1	1	-4	79	80	9
COc1ccccc1NC(=O)Cc1noc(CSc2n[nH]c(N)n2)n1	1	1	-6	x	x	-1
CN(C)S(=O)(=O)c1ccc(NC(=O)CSc2nc3ccccc3n2-c2ccccc2)cc1	-8	1.1	-2	62	68	100*
Cc1cc(Br)ccc1OCCCCNCCO	-5	1	-11	67	68	86*
CN(CC(=O)Nc1nc2ccccc2s1)S(=O)(=O)c1ccc(Cl)cc1	-2	1	-14	94	89	88*
CS(=O)(=O)c1nsc2nc(=O)c(/C=C3\C=Nc4ccccc43)c(N)n12	10	0.9	3	x	x	-1
CC(C)(C)NCCCCOc1ccc(F)cc1	-8	1.1	-17	98	98	99*
Cc1ccc(C)c(S(=O)(=O)Nc2ccc(C(=O)NCCc3ccccn3)cc2)c1	0	1	-10	x	x	-5
O=S(=O)(c1ccc2nc(SCc3ccc(Cl)cc3)[nH]c2c1)N1CCOCC1	-3	1	-29	79	84	81*
O=C(CN(Cc1ccco1)C(=O)CCC(=O)Nc1ccccn1)NCCc1ccccc1	-2	1	-2	101	86	98*
CS(=O)(=O)N1CCN(C2C3CC4CC(C3)CC2C4)CC1 (centres undefined)	1	1	-6	x	x	80*
CC(C)CNC(=O)c1ccccc1NC(=O)c1ccccc1N(C)S(=O)(=O)c1ccccc1	-3	1	-12	87	85	8
CCCCN(CC)CCCNC(=O)c1cn(CC)c2ccc(S(=O)(=O)N3CCc4ccccc4C3)cc2c1=O	-3	1	-11	x	x	98*
COc1ccc(/C=N/NC(=O)c2ccc(-c3ccccc3)cc2)cc1O	4	1	-7	76	74	-3
Cc1ccc(/C=C/C(=O)c2c(C)cc(C)[nH]c2=O)cc1	-2	1	-10	18	21	61*
Cc1cccc(-n2cnc(C(=O)NNC(=S)Nc3ccc(Cl)cc3)c2)n1	1	1	-115	x	x	100*
CCCCCCCCCC(=O)Nc1cccnc1	-6	1.1	-4	x	x	-9
O=C(C[n+]1cccc2ccccc21)c1ccccc1	-6	1.1	-10	88	88	-4
COCCCNC(=O)c1cc(S(=O)(=O)N2CCOCC2)ccc1SCc1cccc(OC)c1OC	2	1	10	x	x	0
CCOC(=O)C(CC)(CC)/C(C)=N/NC(=O)CC#N	0	1	-16	93	91	-2
CCCCN(CC)Cc1ccc(CNC(=O)Nc2ccccc2)o1	-7	1.1	-24	65	57	31
CC(C)CNC(=O)c1cccc(NC(=O)c2ccco2)c1	-3	1	-6	110	109	79*
CCc1[nH]nc(C(=O)N2CCCC(CCC(=O)N3CCN(c4ccccn4)CC3)C2)c1C (centres undefined)	-4	1	36	x	x	-6
O=C(CSC(=S)N1CCCCC1)N1N=CCC1c1ccccc1 (centres undefined)	6	0.9	2	95	97	51*
